Reference: ChEMBL document CHEMBL4513216, “Probing the Open Global Health Chemical Diversity Library for Multistage-Active Starting Points for Next-Generation Antimalarials” (ACS Infect Dis, 2020)

Assay: Toxicity liver stage against HepG2, at 10uM
Assay type: cell-based
Design: test concentration 10 uM, cell line HepG2-A16-CD81EGFP
Conditions: human, HepG2-A16-CD81EGFP cells; read-out: INHIBITION
Summary of the method: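 Uninfected HepG2-A16-CD81EGFP cells, 3 × 10^3 per well, 1536-well, plated on prespotted compound at 10 μM final, parasite-free screening media added to match infected plates; puromycin 10 μM positive, DMSO 0.5% negative; run in parallel with 48 h PbLuc assay at 37 °C, 5% CO2; viability by CellTiter-Glo luminescence, normalized to controls.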

Point of comparison: CCN(C(=O)CN1CCn2c(C)nnc2C1)C1=CCCCC1, cytotoxicity at 10 µM 13.4%. Against it:
- CC(C)(C)NC(=O)COc1ccc(CNCc2ccccn2)cc1 — lower, -11.5%
- Cc1nn(-c2ccccc2Cl)c(C)c1CCC(=O)NCCS(C)(=O)=O — lower, 2.78%
- O=C1CCNc2ccc(F)cc2CN1Cc1ccccc1 — lower, -3.03%
- Cc1cc(-c2nn3c(C4CC4)nnc3s2)on1 — lower, -2.37%
- COCCN(Cc1ccoc1)C(=O)c1c(F)cccc1F — lower, 10.6%
- Cc1nc(-c2cnn(C)c2)nc2c1CN(C(=O)c1cccn1C)CC2 — lower, 4.87%
- O=C1CC2(CCN(c3nncs3)C2)CN1c1cccc(F)c1 (configuration not stated) — lower, -3.36%
- Cn1cccc1C(=O)NCc1cnc2n1CCN(C(N)=O)CC2 — lower, 0.312%
- O=C(c1ccoc1)N1CCO[C@]2(CCC[C@@H]2COCc2ccncc2)C1 — lower, 0.341%
- O=C(c1cccs1)N1CCC2(CC1)CC(Oc1ccccc1)CO2 (configuration not stated) — higher, 15.4%
- N#Cc1ccc(OC[C@]23COC[C@H]2CN(Cc2ccoc2)C3)nc1 — lower, -0.762%
- Cc1nc(N2CCCC2)nc2c1CCN(C(=O)NC1CCCC1)CC2 — lower, 3.8%
- CO[C@H]1CC[C@H]2[C@H]1OCCN2C(=O)c1ccc(C)nc1 — lower, -141%
- Cc1cs/c(=N\C(=O)Cn2nc(N3CCC(C)CC3)ccc2=O)[nH]1 — lower, 1.34%
- O=C(NCCC1=CCCCC1)C1CCCN(c2ccc3nncn3n2)C1 (configuration not stated) — lower, 4.01%
- COc1ccc2nnc(C(=O)NCC3CCCC3)nc2c1 — lower, -3.35%
- CC(=O)N1CCOC(CCc2cc(-c3c(C)noc3C)ncn2)C1 (configuration not stated) — lower, -1.98%
- CCC(=O)N1CCCC1c1n[nH]cc1-c1ccccc1F (configuration not stated) — lower, -3.02%
- NC(=O)C1(c2cnccn2)CCCN1Cc1ccc(Cl)c(F)c1 (configuration not stated) — lower, -4%
- O=C(COC1CCCC1)N1CCC(C(O)c2ccc(F)cc2)CC1 (configuration not stated) — lower, 6.62%
- COc1ccc(C2CCCN2c2cnc3ccccc3n2)c(OC)c1 (configuration not stated) — lower, 7.54%
- COc1ccc(Cl)cc1NCC(=O)N(Cc1cccnc1)C1CC1 — lower, 11.8%
- CC(C)(NCCOc1ccc(CC#N)cc1)c1nccs1 — lower, -3.25%
- COc1cccc(CN(C)Cc2c(C)noc2C)c1OC — lower, 8.82%
- CCc1nsc(N2CCOC3(CCCC3)C2)n1 — lower, 6.05%
- CC(=O)N(C)C1CCN(C(=O)NCCc2cc(F)ccc2F)CC1 — lower, -7.76%
- CCC(NC(=O)NCc1cccc(N(C)C)n1)c1cccs1 (configuration not stated) — higher, 17.9%
- CN1CCC(NC(=O)Nc2ccc(Cl)c(F)c2)C1=O (configuration not stated) — lower, -136%
- CCC(C)Oc1cc(C(=O)Nc2nccs2)ccn1 (configuration not stated) — lower, -6.19%
- CC(CO)NC(=O)c1ccc(NCc2ccc(F)c(F)c2)cc1 (configuration not stated) — lower, -5.89%
- COCCN1CC=C(c2cccc(OC)c2)CC1 — lower, 6.45%
- CC(CCc1ccccc1)N1CCC(C(=O)Nc2ccccn2)CC1 (configuration not stated) — higher, 13.5%
- Cc1ccc(NC(=O)NCCc2cnn(C)c2)c(N(C)C)n1 — the same, 13.4%
- O=C(c1ccc2c(c1)[nH]c(=O)n2C1CCCC1)N1CCSCC1 — lower, -42.3%
- COCCCOc1ccc(C(=O)N(Cc2cnn(C)c2)C(C)C)cn1 — lower, 2.1%
- CCCC(C)NC(=O)c1ccc(-c2ccco2)[nH]c1=O (configuration not stated) — lower, -20%
- CC(NC1(CNC(=O)CC(C)(C)C)CCOCC1)c1ccccc1 (configuration not stated) — lower, 8.57%
- CCc1nc(CC(=O)Nc2cnn(CC3CCCO3)c2)cs1 (configuration not stated) — lower, -3.11%
- Cc1n[nH]c(C2CN(C(=O)CCc3ccsc3)CCO2)n1 (configuration not stated) — lower, -5.15%
- CN(C)C(=O)Cc1nc(CN2CCCCC2Cn2cccn2)cs1 (configuration not stated) — lower, 6.04%
- NC(=O)c1ccc(CN2CCCC(O)C2)cc1 (configuration not stated) — lower, 0.459%
- O=C(c1ccc[nH]1)N1CCc2nnc(Cn3cccc3)n2CC1 — lower, 3.46%
- COc1ccccc1C(=O)N1CCOC2(CCCN(C(C)=O)C2)C1 (configuration not stated) — lower, -72.9%
- CCc1cnc(C)nc1NCCNc1nc(C)cc(=O)[nH]1 — lower, -9.01%
- Cc1ccc(CN(Cc2ccncc2)C2CCN(C)CC2)s1 — lower, 7.39%
- COCCC(=O)N(C)CCC1=CCN(C)CC1 — lower, -6.93%
- CC(C)c1nccn1C(C)C(=O)N1CCN(c2cnccn2)CC1 (configuration not stated) — lower, -12.5%
- O=C(CC1CCc2ccccc21)N1CCC(O)(Cn2ccnc2)CC1 (configuration not stated) — lower, 5.01%
- CO[C@@H]1c2ccccc2C2(CCN(C(=O)CNS(C)(=O)=O)CC2)[C@H]1O — lower, 11.1%
- c1ccc(-c2nc(CCNC3CCOC4(CCOCC4)C3)no2)cc1 (configuration not stated) — lower, 4.47%
- Cc1cccc(C(C(=O)NCCCc2nnc3ccccn23)N(C)C)c1 (configuration not stated) — lower, -7.88%
- Cc1nc(CCCNC(=O)C2CC(=O)N(C(C)(C)C)C2)sc1C (configuration not stated) — lower, -6.86%
- CCC(NC(=O)C1CCN(S(C)(=O)=O)CC1)c1ccc(OC)c(OC)c1 (configuration not stated) — lower, -6.69%
- CN(C)C(=O)CN1CCN(Cc2coc(-c3cccc(F)c3)n2)CC1 — lower, -3.16%
- Cc1cc(C)n(CC2CCCN2CC(=O)Nc2cc(C(C)C)no2)n1 (configuration not stated) — lower, 0.407%
- COc1ccnc(N2CCN(CC(=O)N3CCOC(C)C3)CC2)n1 (configuration not stated) — lower, -5.4%
- CC(C(=O)N1CCCN(c2ccccc2C#N)CC1)n1cccn1 (configuration not stated) — lower, -8.3%
- COc1ccc(C2=CCN(C(=O)C3CCC3)CC2)cc1 — lower, -13.1%
- CC(NC(=O)NCCCn1cccn1)c1ccc2c(c1)OCCCO2 (configuration not stated) — lower, -9.13%
- Cc1cnn(C2CCCN(C(=O)c3cc4nc(C)ccc4o3)C2)c1 (configuration not stated) — lower, 2.22%
- Cc1nccn1C1CCCN(C(=O)CCCNc2ncccn2)C1 (configuration not stated) — lower, -6.42%
- Cc1ccc(N2CCCC(NCC(=O)NC(C3CC3)C3CC3)C2)nn1 (configuration not stated) — lower, -2.8%
- Cc1nn(C)c(Cl)c1C1CCCN1C(=O)c1cnc[nH]1 (configuration not stated) — lower, -2.11%
- Cc1ncsc1C(=O)N(Cc1cccnc1)C1CC1 — lower, -4.84%
- CC(C)(CNC(=O)CCOc1cccc(F)c1)C(N)=O — lower, -0.704%
- Cc1cnn(CCCNC(=O)N2CCCCC(N3CCCC3)C2)c1 (configuration not stated) — lower, -5.97%
- c1cnc(-c2nc(CNCCn3cccn3)cs2)nc1 — lower, -10.3%
- CC(C(=O)NCCOc1cccc(Cl)c1)n1cncn1 (configuration not stated) — lower, -3.53%
- CCOc1cc(/C=C/c2ncc(C(=O)O)s2)ccc1O — lower, 0.241%
- CS(=O)(=O)NC1CCCN(C(=O)NCc2cccnc2)C1 (configuration not stated) — lower, 1.59%
- c1cncc(OC[C@]23COC[C@H]2CN(Cc2nccs2)C3)c1 — lower, -1.43%
- COCC(=O)N1CCC2(CC1)CC(COC)N(c1ncccn1)C2 (configuration not stated) — lower, 6.85%
- O=C(CC1CC1)N[C@@H]1CN(Cc2ccc(F)cc2)C[C@@H]2CCCO[C@@H]21 — higher, 14.9%
- Cc1occc1C(=O)N1C[C@@H]2[C@@H](C1)OCC(=O)N2Cc1cccnc1 — lower, 0.661%
- CN(C)C(=O)c1nn(C)c2c1CN(Cc1cccs1)C2 — lower, 4.9%
- Cc1noc([C@@H]2C[C@@H]3CCN(CC4CC4)C[C@H]3O2)n1 — lower, -139%
- CCn1nc(C)cc1C(=O)N1CC[C@H](OC)[C@H]2CN(CC3CC3)C[C@H]21 — lower, -133%
- CN(C)C(=O)CC1CC2(CCN(Cc3ccoc3)CC2)c2ccccc21 (configuration not stated) — lower, -10.1%
- Cn1nnc2c1CCN(Cc1ccoc1)C2COCc1ccccc1 (configuration not stated) — lower, -138%
- O=C(c1ccsc1)N1C[C@H]2CCC[C@@]2(COCc2cccnc2)C1 — lower, -2.86%
- CNC(=O)[C@H]1C[C@H]2OCC[C@H]2N(Cc2cccc3ccccc23)C1 — lower, 7.67%
